Test results taken from ChEMBL document CHEMBL4732199, “Potent and orally bioavailable CDK8 inhibitors: Design, synthesis, structure-activity relationship analysis and biological evaluation” (Eur J Med Chem, 2021).
Active and inactive are the calls of the source. The calls are words filed in the database; no cut-off is given here.

Legend:
[1] = biological target: Cyclin-dependent kinase 4/cyclin D1 (Homo sapiens) (UniProt P11802+P24385); test: Inhibition of CDK4/cyclin-D1 (unknown origin) at 1 uM; assay type: protein-complex assay
Summary of the method: (§1)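 Residual activity of each kinase with compound at 1 µM, measured in a contracted radioisotope-based kinase profiling assay and expressed as % kinase activity remaining.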

[2] = biological target: Cyclin-dependent kinase 1/cyclin B1 (Homo sapiens, UniProt P06493); test: Inhibition of CDK1/cyclin-B (unknown origin); assay type: protein-complex assay
Summary of the method: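 IC50 measured in a contracted radiometric kinase assay with ATP at the experimentally determined Km(ATP) of each kinase. Apparent Ki was derived by Cheng-Prusoff: Ki = IC50/(1+[ATP]/Km(ATP)).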

[3] = Oral bioavailability in BALB/c mouse at 10 mg/kg measured up to 24 hrs by LC-MS/MS analysis; settings: in vivo
[4] = Inhibition of CYP4501A in human liver microsomes using ethoxyresorufin O-deethylation as substrate by LC-MS/MS analysis
[5] = AUC in BALB/c mouse at 2 mg/kg, iv measured up to 24 hrs by LC-MS/MS analysis; settings: in vivo
[6] = Cmax in BALB/c mouse at 2 mg/kg, iv measured up to 24 hrs by LC-MS/MS analysis; settings: in vivo
[7] = Half life in BALB/c mouse at 10 mg/kg, po measured up to 24 hrs by LC-MS/MS analysis; settings: in vivo
[8] = biological target: Protein kinase C theta type (Homo sapiens, UniProt Q04759); test: Inhibition of human full length PKCtheta at 1 uM using histone H1 as substrate incubated for 40 mins in presence of [gamma-33P]-ATP by scintillation counting method relative to control
Summary of the method: (§2)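 Single-point screen of residual kinase activity (%) at 1 µM compound. Run as a contract radiometric [γ-33P]-ATP kinase assay, either the KinaseProfiler service or the HotSpot assay. ATP was set at the experimentally determined Km(ATP) of each kinase.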

[9] = biological target: CDK9/cyclin T1 (Homo sapiens) (UniProt O60563+P50750); test: Inhibition of CDK9/Cyclin T1 (unknown origin) at 1 uM relative to control; assay type: protein-complex assay; summary of the method: as §1
[10] = Tmax in BALB/c mouse at 2 mg/kg, iv measured up to 24 hrs by LC-MS/MS analysis; settings: in vivo
[11] = tested on: Glycogen synthase kinase-3 alpha (Homo sapiens), P49840 [UNDEFINED MUTATION]; test: Inhibition of human GSKalpha S449A mutant (2 to 3nd residues) at 1 uM using YRRAAVPPSPSLSRHSSPHQS(p) EDEEE as substrate incubated for 40 mins in presence of [gamma-33P]-ATP by scintillation counting method relative to control; summary of the method: as §2
[12] = Dissociation constant, pKa of the compound by UV spectrometric titration method; assay type: physicochemical
[13] = biological target: Cyclin-dependent kinase 14/Cyclin-Y (Homo sapiens) (UniProt O94921+Q8ND76); test: Inhibition of CDK14/Cyclin Y (unknown origin) at 1 uM; assay type: protein-complex assay; summary of the method: as §1
[14] = biological target: CDK6/cyclin D3 (Homo sapiens) (UniProt P30281+Q00534); test: Inhibition of CDK6/cyclin-D3 (unknown origin) at 1 uM; assay type: protein-complex assay; summary of the method: as §1
[15] = Toxicity in BALB/c mouse assessed as loss of ground substance at 70 mg/kg, po administered once daily for 7 days and measured on day 15; assay type: organism-based; settings: in vivo, 168 h, time 7 day

Glycogen synthase kinase-3 alpha (Homo sapiens), P49840 [UNDEFINED MUTATION], sequence (P49840 whole entry, looked up, stated change not applied): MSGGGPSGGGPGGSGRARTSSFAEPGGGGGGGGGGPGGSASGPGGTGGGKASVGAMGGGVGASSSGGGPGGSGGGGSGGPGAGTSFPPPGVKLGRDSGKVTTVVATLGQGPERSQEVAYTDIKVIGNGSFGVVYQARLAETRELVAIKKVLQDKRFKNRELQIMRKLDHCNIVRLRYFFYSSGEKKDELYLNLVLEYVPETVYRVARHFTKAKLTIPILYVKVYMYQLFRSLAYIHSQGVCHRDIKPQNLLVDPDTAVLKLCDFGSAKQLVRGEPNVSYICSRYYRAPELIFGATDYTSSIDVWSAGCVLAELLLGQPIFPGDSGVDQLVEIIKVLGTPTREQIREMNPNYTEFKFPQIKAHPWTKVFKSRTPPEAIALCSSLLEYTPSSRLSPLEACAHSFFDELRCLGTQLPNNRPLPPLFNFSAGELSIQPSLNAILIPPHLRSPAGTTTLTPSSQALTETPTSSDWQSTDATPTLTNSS
Cyclin-dependent kinase 1/cyclin B1, sequence (P06493 whole entry): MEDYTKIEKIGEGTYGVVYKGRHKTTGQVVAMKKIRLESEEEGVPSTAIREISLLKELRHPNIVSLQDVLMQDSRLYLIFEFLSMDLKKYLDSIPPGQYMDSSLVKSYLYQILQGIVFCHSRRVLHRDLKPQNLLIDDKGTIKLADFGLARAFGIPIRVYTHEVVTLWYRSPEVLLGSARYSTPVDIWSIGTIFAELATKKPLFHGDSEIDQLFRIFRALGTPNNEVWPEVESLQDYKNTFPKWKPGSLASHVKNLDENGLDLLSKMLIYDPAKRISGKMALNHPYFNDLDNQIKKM
Cyclin-dependent kinase 1/cyclin B1, sequence (P14635 whole entry, further chain): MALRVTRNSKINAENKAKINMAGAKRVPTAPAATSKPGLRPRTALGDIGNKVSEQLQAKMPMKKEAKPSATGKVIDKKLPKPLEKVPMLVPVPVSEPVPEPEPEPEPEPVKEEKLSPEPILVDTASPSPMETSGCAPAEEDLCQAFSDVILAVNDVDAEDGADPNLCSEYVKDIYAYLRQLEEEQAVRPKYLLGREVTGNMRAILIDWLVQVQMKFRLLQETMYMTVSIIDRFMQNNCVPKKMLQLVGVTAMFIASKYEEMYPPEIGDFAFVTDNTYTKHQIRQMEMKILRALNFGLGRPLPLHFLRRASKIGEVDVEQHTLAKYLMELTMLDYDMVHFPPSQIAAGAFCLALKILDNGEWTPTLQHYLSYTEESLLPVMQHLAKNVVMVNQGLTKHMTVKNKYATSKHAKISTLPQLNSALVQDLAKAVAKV
Protein kinase C theta type, sequence (Q04759 whole entry, looked up): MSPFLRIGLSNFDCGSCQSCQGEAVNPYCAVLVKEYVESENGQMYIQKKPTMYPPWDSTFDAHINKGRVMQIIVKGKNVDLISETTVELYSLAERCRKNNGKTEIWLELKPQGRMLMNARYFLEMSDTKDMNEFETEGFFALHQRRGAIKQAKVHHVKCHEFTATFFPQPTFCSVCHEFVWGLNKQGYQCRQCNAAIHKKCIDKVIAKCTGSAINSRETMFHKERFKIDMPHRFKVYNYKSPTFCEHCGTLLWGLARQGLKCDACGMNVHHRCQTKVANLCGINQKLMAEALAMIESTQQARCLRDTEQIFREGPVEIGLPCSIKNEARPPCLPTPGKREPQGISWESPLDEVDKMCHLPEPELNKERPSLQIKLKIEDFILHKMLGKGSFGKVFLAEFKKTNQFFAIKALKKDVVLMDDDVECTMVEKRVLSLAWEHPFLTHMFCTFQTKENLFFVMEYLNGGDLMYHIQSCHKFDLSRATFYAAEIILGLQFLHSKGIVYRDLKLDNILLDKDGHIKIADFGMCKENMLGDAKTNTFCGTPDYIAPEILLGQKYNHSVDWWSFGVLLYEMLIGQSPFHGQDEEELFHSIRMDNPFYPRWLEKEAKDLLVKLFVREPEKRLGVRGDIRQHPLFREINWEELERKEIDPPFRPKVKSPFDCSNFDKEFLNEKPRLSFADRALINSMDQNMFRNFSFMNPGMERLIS

With `O=C1NCCC12CCN(c1c(Cl)cncc1-c1cc3ccccc3o1)CC2` the inhibition [1] was “inactive”, the Ki [2] was 1.89 µM and the bioavailability [3] was 33%. It also gave an IC50 [4] of 7.7 µM, an AUC at 24 h [5] of 1.39 µM·h and a Cmax [6] of 3.44 µM. For the same molecule, the half-life [7] was 66.6 min, the inhibition [8] was greater than 50% and the inhibition [9] was greater than 50%. The Tmax [10] was 2.4 min, the inhibition [11] was greater than 50% and the pKa [12] was 4.9. For the same molecule, the inhibition [13] was “inactive”, the inhibition [14] was “inactive” and the Activity [15] was “Toxic”.
